ChEMBL document CHEMBL3351352, “Discovery of a novel series of potent MK2 non-ATP competitive inhibitors using 1,2-substituted azoles as cis-amide isosteres” (Bioorg Med Chem Lett, 2014)
The source made the active and inactive calls. No cut-off for these calls is given here.

Columns and labels:
[1] = Permeability in human Caco2 cells; format: ADME, cell-based; conditions: Caco-2, read-out: permeability
THP-1 = experiment: Inhibition of LPS-induced TNFalpha production in human THP1 cells pre-incubated for 30 mins before LPS challenge measured 3 hrs after LPS addition
[2] = Protein binding in human plasma; format: ADME, cell-free; conditions: read-out: PPB (converted)
[3] = target: T1, MAP kinase-activated protein kinase 2 (Homo sapiens, UniProt P49137); experiment: Inhibition of MK2 (unknown origin) incubated for 30 mins by MK2 IMAP assay
Target sequence in this assay (P49137 whole entry): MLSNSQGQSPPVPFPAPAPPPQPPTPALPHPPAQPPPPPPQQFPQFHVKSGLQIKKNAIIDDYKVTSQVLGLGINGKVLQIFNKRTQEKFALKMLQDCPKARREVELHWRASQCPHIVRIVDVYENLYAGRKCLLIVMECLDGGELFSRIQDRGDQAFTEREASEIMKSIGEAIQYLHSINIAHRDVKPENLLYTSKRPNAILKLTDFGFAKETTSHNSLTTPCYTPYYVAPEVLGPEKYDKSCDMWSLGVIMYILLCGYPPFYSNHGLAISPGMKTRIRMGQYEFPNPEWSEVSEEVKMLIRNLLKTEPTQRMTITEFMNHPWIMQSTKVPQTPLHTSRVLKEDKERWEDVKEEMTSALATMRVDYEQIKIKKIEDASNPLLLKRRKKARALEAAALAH

[4] = target: Tyrosine-protein kinase Lck (Homo sapiens, UniProt P06239); experiment: Inhibition of LCK (unknown origin)
[5] = target: Epidermal growth factor receptor (Homo sapiens, UniProt P00533); experiment: Inhibition of EGFR (unknown origin)
[6] = target: Calcium/calmodulin-dependent protein kinase type IV (Homo sapiens, UniProt Q16566); experiment: Inhibition of CAMK4 (unknown origin)
[7] = target: Serine/threonine-protein kinase PLK3 (Homo sapiens, UniProt Q9H4B4); experiment: Inhibition of PLK3 (unknown origin)
Chain of Serine/threonine-protein kinase PLK3 (Q9H4B4 whole entry): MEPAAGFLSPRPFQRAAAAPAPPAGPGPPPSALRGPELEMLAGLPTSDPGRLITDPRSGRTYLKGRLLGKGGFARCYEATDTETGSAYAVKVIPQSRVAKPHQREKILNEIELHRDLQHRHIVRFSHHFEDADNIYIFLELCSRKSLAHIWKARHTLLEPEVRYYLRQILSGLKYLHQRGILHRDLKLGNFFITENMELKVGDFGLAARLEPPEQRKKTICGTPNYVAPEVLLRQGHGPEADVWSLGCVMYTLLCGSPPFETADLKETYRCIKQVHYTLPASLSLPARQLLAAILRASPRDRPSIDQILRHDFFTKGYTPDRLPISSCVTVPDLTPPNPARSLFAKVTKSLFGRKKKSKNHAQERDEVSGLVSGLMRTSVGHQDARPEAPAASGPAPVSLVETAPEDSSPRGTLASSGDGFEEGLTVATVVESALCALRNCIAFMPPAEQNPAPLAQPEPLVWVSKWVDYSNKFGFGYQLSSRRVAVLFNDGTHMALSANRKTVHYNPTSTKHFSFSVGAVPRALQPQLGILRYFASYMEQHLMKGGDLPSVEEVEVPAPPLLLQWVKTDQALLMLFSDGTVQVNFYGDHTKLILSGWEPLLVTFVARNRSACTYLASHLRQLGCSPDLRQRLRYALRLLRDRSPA

[8] = target: Serine/threonine-protein kinase Chk1 (Homo sapiens, UniProt O14757); experiment: Inhibition of CHK1 (unknown origin)
Chain of Serine/threonine-protein kinase Chk1 (O14757 whole entry): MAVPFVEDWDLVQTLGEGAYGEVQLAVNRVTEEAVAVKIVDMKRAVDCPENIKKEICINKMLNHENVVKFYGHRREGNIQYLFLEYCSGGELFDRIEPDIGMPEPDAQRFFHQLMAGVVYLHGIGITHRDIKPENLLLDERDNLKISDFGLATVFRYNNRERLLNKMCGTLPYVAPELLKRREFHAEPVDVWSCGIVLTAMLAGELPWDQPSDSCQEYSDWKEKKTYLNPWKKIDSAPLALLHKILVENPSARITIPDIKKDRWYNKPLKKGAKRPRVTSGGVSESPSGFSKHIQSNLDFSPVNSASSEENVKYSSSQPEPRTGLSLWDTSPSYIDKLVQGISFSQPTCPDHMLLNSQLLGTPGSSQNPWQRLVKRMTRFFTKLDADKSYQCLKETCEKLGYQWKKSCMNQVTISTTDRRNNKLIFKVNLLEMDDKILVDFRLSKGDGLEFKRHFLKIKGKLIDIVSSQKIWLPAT

[9] = target: Testis-specific serine/threonine-protein kinase 2 (Homo sapiens, UniProt Q96PF2); experiment: Inhibition of TSSK2 (unknown origin)
Chain of Testis-specific serine/threonine-protein kinase 2 (Q96PF2 whole entry): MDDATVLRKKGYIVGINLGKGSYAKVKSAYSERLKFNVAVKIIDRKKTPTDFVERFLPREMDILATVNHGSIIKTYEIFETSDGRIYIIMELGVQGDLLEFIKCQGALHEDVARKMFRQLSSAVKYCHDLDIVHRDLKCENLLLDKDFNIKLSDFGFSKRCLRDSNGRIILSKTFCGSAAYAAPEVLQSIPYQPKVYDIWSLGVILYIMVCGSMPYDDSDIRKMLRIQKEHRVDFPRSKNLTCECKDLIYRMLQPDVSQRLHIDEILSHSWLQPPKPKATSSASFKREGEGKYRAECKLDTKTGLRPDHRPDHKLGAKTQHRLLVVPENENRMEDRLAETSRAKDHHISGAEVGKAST

[10] = AUC (0 to 6 hrs) in Sprague-Dawley rat at 10 mg/kg, po; format: ADME, organism-based; parameters: time < 6 hr, dose 10 mg/kg, route oral; conditions: plasma
Method in brief: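 Sprague–Dawley rats were dosed orally with the compound in 20% HPBCD vehicle. AUC was calculated over 0 to 6 h.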

[11] = target: Serine/threonine-protein kinase 3 (Homo sapiens, UniProt Q13188); experiment: Inhibition of MST2 (unknown origin)
[12] = target: Casein kinase I isoform delta (Homo sapiens, UniProt P48730); experiment: Inhibition of CSNK1D (unknown origin)
Chain of Casein kinase I isoform delta (P48730 whole entry, canonical isoform): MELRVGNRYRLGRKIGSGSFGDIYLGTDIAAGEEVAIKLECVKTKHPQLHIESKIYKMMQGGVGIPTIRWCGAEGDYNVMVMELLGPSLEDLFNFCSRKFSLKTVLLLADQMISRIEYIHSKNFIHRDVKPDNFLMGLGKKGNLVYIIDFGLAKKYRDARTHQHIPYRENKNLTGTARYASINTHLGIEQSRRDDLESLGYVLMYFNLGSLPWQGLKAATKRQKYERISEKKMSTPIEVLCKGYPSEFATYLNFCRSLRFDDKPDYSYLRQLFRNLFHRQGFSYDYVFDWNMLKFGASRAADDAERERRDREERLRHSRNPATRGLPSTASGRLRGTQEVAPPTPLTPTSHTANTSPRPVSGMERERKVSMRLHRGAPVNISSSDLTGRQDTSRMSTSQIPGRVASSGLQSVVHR

[13] = target: Inhibitor of nuclear factor kappa-B kinase subunit beta (Homo sapiens, UniProt O14920); experiment: Inhibition of IKKB (unknown origin)
[14] = target: T1, MAP kinase-activated protein kinase 2; experiment: Inhibition of MK2 in human THP1 cells assessed as reduction in LPS-induced HSP27 Ser78 phosphorylation after 60 mins; format: cell-based, THP-1
Target sequence in this assay (P49137 whole entry): as the sequence (P49137 whole entry) above

[15] = target: Glycogen synthase kinase-3 beta (Homo sapiens, UniProt P49841); experiment: Inhibition of GSK3B (unknown origin)
Chain of Glycogen synthase kinase-3 beta (P49841 whole entry): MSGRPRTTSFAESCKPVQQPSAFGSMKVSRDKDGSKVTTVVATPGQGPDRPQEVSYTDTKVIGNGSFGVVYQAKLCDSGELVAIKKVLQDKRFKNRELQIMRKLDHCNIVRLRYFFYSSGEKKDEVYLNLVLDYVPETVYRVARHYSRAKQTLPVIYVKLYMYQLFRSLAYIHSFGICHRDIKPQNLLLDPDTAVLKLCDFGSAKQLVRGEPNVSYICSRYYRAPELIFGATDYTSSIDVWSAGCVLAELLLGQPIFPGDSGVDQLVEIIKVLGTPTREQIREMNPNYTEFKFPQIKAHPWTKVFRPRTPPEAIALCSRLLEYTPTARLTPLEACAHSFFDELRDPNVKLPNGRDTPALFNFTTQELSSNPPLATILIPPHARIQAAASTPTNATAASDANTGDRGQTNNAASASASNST

[16] = target: T1, MAP kinase-activated protein kinase 2; experiment: Non-ATP competitive inhibition of MK2 (unknown origin) incubated for 30 mins in presence of 1 uM and 100 uM ATP by MK2 IMAP assay
Method in brief: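 Inhibitor, ATP and MK2 (final 50 pM) were preincubated 30 min. TAMRA-labelled peptide (final 100 nM) was added for 30 min; final DMSO was 1%. Progressive binding reagent stopped the reaction (30 min); read at ex 530/em 580 nm. Values are means of duplicates or triplicates.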

[17] = target: Cyclin-dependent kinase 2 (Homo sapiens, UniProt P24941); experiment: Inhibition of CDK2 (unknown origin)
[18] = target: Hepatocyte growth factor receptor (Homo sapiens, UniProt P08581); experiment: Inhibition of MET (unknown origin)
[19] = target: Serine/threonine-protein kinase Nek2 (Homo sapiens, UniProt P51955); experiment: Inhibition of NEK2 (unknown origin)
Chain of Serine/threonine-protein kinase Nek2 (P51955 whole entry): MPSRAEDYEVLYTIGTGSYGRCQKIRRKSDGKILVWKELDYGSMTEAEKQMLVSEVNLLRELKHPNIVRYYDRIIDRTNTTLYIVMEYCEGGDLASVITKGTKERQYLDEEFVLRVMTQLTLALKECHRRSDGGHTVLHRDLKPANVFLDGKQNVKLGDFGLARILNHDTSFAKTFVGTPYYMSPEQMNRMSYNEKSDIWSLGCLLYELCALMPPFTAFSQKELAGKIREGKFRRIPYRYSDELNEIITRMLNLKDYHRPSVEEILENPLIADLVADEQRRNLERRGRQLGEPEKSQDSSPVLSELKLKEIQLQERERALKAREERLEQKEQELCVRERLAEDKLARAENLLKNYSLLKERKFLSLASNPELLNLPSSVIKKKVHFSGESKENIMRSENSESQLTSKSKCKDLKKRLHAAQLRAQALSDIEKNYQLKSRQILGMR

[20] = target: Tyrosine-protein kinase JAK2 (Homo sapiens, UniProt O60674); experiment: Inhibition of JAK2 (unknown origin)
[21] = target: Vascular endothelial growth factor receptor 2 (Homo sapiens, UniProt P35968); experiment: Inhibition of KDR (unknown origin)
Chain of Vascular endothelial growth factor receptor 2 (P35968 whole entry): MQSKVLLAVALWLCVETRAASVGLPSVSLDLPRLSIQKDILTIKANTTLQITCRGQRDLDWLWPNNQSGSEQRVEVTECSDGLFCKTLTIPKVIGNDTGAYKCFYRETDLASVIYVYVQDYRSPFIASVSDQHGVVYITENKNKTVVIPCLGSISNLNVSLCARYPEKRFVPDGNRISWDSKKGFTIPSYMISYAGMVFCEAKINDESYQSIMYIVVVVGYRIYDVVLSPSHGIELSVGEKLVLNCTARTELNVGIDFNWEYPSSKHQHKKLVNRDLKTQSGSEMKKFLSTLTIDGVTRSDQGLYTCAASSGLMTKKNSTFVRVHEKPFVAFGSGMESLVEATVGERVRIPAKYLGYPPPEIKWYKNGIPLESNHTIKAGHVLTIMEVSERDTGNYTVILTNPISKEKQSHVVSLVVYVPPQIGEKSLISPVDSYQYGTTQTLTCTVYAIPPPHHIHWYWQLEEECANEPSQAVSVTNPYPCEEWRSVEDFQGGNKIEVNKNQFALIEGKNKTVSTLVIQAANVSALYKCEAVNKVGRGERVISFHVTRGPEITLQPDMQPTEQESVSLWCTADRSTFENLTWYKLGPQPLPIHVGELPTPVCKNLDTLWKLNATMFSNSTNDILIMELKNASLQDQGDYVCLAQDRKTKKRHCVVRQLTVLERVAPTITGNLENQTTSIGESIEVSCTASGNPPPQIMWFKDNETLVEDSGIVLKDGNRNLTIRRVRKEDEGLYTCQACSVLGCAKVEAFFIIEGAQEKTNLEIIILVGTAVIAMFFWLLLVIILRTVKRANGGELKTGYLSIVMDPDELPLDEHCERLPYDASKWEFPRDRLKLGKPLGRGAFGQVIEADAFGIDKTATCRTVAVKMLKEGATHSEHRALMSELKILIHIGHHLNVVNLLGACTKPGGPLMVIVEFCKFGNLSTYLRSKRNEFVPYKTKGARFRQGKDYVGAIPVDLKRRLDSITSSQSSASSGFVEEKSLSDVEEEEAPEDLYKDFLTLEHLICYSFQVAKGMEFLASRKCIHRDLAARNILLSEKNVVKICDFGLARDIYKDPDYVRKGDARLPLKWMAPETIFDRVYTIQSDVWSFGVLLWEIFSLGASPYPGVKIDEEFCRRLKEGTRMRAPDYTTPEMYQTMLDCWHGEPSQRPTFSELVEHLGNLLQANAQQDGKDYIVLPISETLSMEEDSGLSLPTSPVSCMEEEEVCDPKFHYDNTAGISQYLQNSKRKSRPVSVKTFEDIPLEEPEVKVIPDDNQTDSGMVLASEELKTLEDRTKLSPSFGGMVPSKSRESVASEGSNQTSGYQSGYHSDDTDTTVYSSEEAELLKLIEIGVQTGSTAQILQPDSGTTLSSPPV

Ephrin type-B receptor 4 = Ephrin type-B receptor 4 (Homo sapiens, UniProt P54760); experiment: Inhibition of EPHB4 (unknown origin)
[22] = target: RAC-alpha serine/threonine-protein kinase (Homo sapiens, UniProt P31749); experiment: Inhibition of AKT1 (unknown origin)
[23] = target: Interleukin-1 receptor-associated kinase 4 (Homo sapiens, UniProt Q9NWZ3); experiment: Inhibition of IRAK4 (unknown origin)
Chain of Interleukin-1 receptor-associated kinase 4 (Q9NWZ3 whole entry): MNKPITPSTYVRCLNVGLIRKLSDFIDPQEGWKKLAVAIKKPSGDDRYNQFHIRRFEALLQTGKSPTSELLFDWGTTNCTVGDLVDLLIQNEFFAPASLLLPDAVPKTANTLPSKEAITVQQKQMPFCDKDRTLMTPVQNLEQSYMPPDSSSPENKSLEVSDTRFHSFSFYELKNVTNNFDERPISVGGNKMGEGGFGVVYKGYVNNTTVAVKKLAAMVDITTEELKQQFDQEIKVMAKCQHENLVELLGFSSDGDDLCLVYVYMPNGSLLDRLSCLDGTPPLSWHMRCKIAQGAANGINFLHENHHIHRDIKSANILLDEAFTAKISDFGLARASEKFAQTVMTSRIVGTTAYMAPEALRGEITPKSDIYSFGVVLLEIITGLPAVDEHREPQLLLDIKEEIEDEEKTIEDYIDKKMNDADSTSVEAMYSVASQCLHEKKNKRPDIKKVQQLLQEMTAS

[24] = target: Receptor-type tyrosine-protein kinase FLT3 (Homo sapiens, UniProt P36888); experiment: Inhibition of FLT3 (unknown origin)
[25] = target: Rho-associated protein kinase 2 (Homo sapiens, UniProt O75116); experiment: Inhibition of ROCK2 (unknown origin)
[26] = target: Mitogen-activated protein kinase 1 (Homo sapiens, UniProt P28482); experiment: Inhibition of ERK2 (unknown origin)
[27] = target: Protein kinase C alpha type (Homo sapiens, UniProt P17252); experiment: Inhibition of PKCA (unknown origin)
[28] = target: Ribosomal protein S6 kinase alpha-3 (Homo sapiens, UniProt P51812); experiment: Inhibition of RSK2 (unknown origin)
[29] = target: Insulin-like growth factor 1 receptor (Homo sapiens, UniProt P08069); experiment: Inhibition of IGF1R (unknown origin)

O=C1c2oc(-c3ccc(Cl)cc3)cc2Cc2cc(N3CCNCC3)ccc2N1Cc1ccccc1-c1cncnc1
Papp [1]: < 0.1 ×10⁻⁶ cm/s
IC50 (THP-1): 1.49 µM
fraction unbound [2]: 0.016

Clc1ccc(-c2ccc(-c3nccn3-c3ccc(N4CCNCC4)cc3)o2)cc1
IC50 [3]: 0.0255 µM
IC50 [4]: > 30 µM
IC50 [5]: > 30 µM
IC50 [6]: > 30 µM
IC50 [7]: > 30 µM
Papp [1]: 5 ×10⁻⁶ cm/s
IC50 [8]: > 30 µM
IC50 [9]: > 30 µM
AUC(0-t) at 6 h [10]: 13.3 µM·h
IC50 [11]: > 30 µM
IC50 [12]: > 30 µM
IC50 (THP-1): 0.8 µM
IC50 [13]: > 30 µM
IC50 [14]: 2.14 µM
IC50 [15]: > 30 µM
inhibition [16]: Active
IC50 [17]: > 30 µM
IC50 [18]: > 30 µM
IC50 [19]: > 30 µM
IC50 [20]: > 30 µM
IC50 [21]: > 30 µM
IC50 (Ephrin type-B receptor 4): > 30 µM
fraction unbound [2]: 0.028
IC50 [22]: > 15 µM
IC50 [23]: > 30 µM
IC50 [24]: > 30 µM
IC50 [25]: > 20 µM
IC50 [26]: > 30 µM
IC50 [27]: > 30 µM
IC50 [28]: > 30 µM
IC50 [29]: > 30 µM
